Assay results gathered from unrelated publications.
Compare with care: the assays were run in different laboratories.
dxs: dxs (Pseudomonas aeruginosa, UniProt Q9KGU7)
ACE: Angiotensin-converting enzyme (ACE, Oryctolagus cuniculus, UniProt P12822)
ALOX5: Polyunsaturated fatty acid 5-lipoxygenase (ALOX5, Homo sapiens, UniProt P09917)

SMILES | target | assay | setting | measurement | result
CC(=O)P(=O)(O)OCCc1cn([C@H](Cc2ccccc2)C(=O)O)nn1 | dxs | enzyme activity, inhibitor |  | Ki | 2.6 µM
CC(C)C[C@H](N)C(=O)N[C@@H](Cc1c[nH]c2ccccc12)C(=O)N[C@@H](CC(=O)O)C(=O)N1CCC[C@H]1C(=O)N1CCC[C@H]1C(=O)N[C@@H](CCC(=O)O)C(=O)NCC(=O)N[C@@H](C)C(=O)N1CCC[C@H]1C(=O)O | ACE | enzyme activity, inhibitor |  | IC50 | 207 µM
N[C@@H](Cc1c[nH]cn1)C(=O)N[C@@H](CC(=O)O)C(=O)N[C@@H](CS)C(=O)N[C@@H](Cc1ccccc1)C(=O)O | ACE | enzyme activity, inhibitor |  | IC50 | 4.5 µM
COc1ccc(CCCCC(=O)C(F)(F)C(F)(F)F)cc1 | Cytosolic phospholipase A2 (PLA2G4A, Homo sapiens, UniProt P47712) | enzyme activity, inhibitor |  | IC50 | 26.2 µM
C=CCOc1ccc(C(=O)/C=C/c2cccc(F)c2)c(OS(C)(=O)=O)c1I | ALOX5 | enzyme activity, inhibitor |  | IC50 | 34.6 µM
CCCCOc1cc(C(=O)NCCN(CC)CC)c2ccccc2n1 | PKD2L1 (Homo sapiens, UniProt Q9P0L9, F549I) | ion current, inhibitor, patch clamp |  | IC50 | 76.2 µM
Cn1c(=O)n(CCCCN2CCC3(CC2)OCc2ccccc23)c2ccccc21 | Sodium-dependent serotonin transporter (Slc6a4, Rattus norvegicus, UniProt P31652) | ligand displacement, radioligand | cell membranes | Ki | 2.83 µM
COc1cc2c(cc1OC)CN(CCc1ccc(NC(=O)c3cccc4c(=O)c5cccc(OC)c5[nH]c34)cc1)CC2 | Mu-type opioid receptor (OPRM1, Homo sapiens, UniProt P35372) | cell-free assay |  | Ki | > 10 µM
COC(=O)C1=CO[C@@H](O[C@@H]2O[C@H](CO)[C@@H](O)[C@H](O)[C@H]2O)[C@@H]2C(CO)=CC[C@H]12 | Cystathionine beta-synthase (CBS, Homo sapiens, UniProt P35520) | binding, MST |  | Kd | 38.4 µM
CCCCOP(=O)(O)C(C)=O | dxs | enzyme activity, inhibitor |  | Ki | 1.84 µM
N=C(N)NCCC[C@H](NC(=O)[C@H](Cc1ccccc1)NC(=O)[C@@H]1CCCN1C(=O)[C@H](CO)NC(=O)[C@@H]1CCCN1C(=O)[C@@H](N)Cc1ccccc1)C(=O)O | ACE | enzyme activity, inhibitor |  | IC50 | 81.3 µM
CCN1CCN(Cc2ccc(Nc3ncc(F)c(-c4cc(F)c5nc6n(c5c4)[C@H](C)CCC6)n3)nc2)CC1 | Multidrug and toxin extrusion protein 2 (SLC47A2, Homo sapiens, UniProt Q86VL8) | enzyme activity, inhibitor |  | IC50 | 0.0654 µM
C=CCOc1ccc(C(=O)/C=C/c2ccc(OC)cc2)c(OS(C)(=O)=O)c1I | ALOX5 | enzyme activity, inhibitor |  | IC50 | 38.3 µM
